SR-BI HDL uptake: mouse SR-BI HDL lipid transfer inhibition | Q61009 | ldlA[mSR-BI] CHO cells, DiI-HDL uptake fluorescence, 3 h | inhibition, % at 12.5 µM | 320,000 tested, 0.96% active | AID 488896;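 active = mean replicate inhibition of at least 70% and a set share of replicates each scoring 70 or more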;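 also: 0% = median of neutral control wells and 100% = median of positive control wells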
SMARCA2 act: activators of SMARCA2 function | MG213 cells, MMTV-luciferase reporter, dexamethasone, overnight | activation, % at 9.1 µM | 370,000 tested, 1% active | AID 652017; in the data active = activation above about 7.8%;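 also: 0% = vehicle wells and 100% = reference activator wells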
CR mimetic SO: lowers age-related superoxide in aged yeast cells | S. cerevisiae aged cells, superoxide DHE fluorescence; active compounds read low | 330,000 tested, 0.18% active | superoxide response (% of plate mean), % at 10 µM;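 active = superoxide response under a set limit, about three screen SD below normal, cut at about 65% in these data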;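 also: yeast aged for seven days with compound at 30 °C before DHE staining; 100% = average MFI of all compound-treated wells on the plate with controls excluded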
AHR activator: activators of human aryl hydrocarbon receptor | AHR-responsive luciferase reporter cells, luminescence | activation, % at 5 µM | 320,000 tested, 2.5% active | AID 2796; in the data active = activation above about 47%;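 also: 0% = vehicle wells and 100% = reference agonist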
Target sequence (P35869 whole entry, looked up): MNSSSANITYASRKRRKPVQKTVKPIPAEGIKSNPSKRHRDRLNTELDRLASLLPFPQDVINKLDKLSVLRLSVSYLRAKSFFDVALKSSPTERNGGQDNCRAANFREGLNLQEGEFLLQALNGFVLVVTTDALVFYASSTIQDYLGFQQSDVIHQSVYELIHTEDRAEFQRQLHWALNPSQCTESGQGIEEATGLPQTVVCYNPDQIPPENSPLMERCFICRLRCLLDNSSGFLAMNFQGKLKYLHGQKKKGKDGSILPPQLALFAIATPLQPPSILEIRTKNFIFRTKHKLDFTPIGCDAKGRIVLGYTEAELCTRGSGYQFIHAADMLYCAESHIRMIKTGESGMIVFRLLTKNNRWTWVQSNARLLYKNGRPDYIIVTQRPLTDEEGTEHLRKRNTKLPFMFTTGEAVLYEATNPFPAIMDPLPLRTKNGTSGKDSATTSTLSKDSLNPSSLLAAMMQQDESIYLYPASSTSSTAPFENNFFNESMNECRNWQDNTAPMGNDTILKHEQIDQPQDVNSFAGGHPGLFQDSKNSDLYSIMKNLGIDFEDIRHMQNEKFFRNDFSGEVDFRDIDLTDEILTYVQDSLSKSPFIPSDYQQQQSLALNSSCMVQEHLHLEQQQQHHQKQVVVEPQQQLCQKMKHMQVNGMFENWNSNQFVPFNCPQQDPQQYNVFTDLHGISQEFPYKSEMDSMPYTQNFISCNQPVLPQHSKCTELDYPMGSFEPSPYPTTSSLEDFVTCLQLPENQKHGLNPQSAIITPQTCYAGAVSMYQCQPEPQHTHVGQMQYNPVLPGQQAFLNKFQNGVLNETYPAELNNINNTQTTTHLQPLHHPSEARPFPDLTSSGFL
SR-BI DiI-HDL act: enhances SR-BI lipid uptake from DiI-HDL | CHO ldlA[mSR-BI] cells, DiI-HDL uptake fluorescence, 3 h; 100 = double the neutral-control signal | activation, % at 12.5 µM | 320,000 tested, 0.096% active | AID 504775;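 active = mean replicate activation of at least 60% and every replicate at or above 60%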;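 also: 0% = median plate neutral-control signal and 100% = twice that signal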
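Material – SR-BI-overexpressing, LDLR-lacking CHO cells · Medium – BSA-supplemented, HEPES-buffered Ham's F12, pH 7.4 · Doses – single concentration · Times – compound with DiI-HDL co-incubation, 3 h at 37 °C · Measured by – bottom-read fluorescence, 550/595 nm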
Lipid droplet: hepatic lipid droplet formation modulation. AID 1656. AML12 mouse hepatocytes, oleate lipid droplets, BODIPY imaging. inhibition, % at 6.5 µM. 240,000 tested, 0.4% active;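 active = lipid droplet intensity inhibited by at least 50%, with more than 500 cells counted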
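Assay system: AML12 hepatocytes (mouse); Probe or stimulus: oleic acid at 100 µM to induce lipid droplet formation; Dosing: compound at 6.5 µM only; Schedule: compound with oleate, overnight; Detection: fluorescence imaging, 20x objective, two fields per well; Measure: % inhibition of lipid droplet signal.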
SMARCA2 act conf: SMARCA2 activation, confirmation screen; shares compounds with SMARCA2 act; MG213 cells, MMTV-luciferase with dexamethasone, luminescence, overnight; MG213 cells expressing E1A, Rb sequestered; DMSO wells 0%, reference activator 100%; activation, % at 9.1 µM; 3,500 tested, 30% active; AID 652260;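 active = activation above its plate's cutoff, the mean activation of tested wells plus 3 SD, cut at about 7.9% in these data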
VP16 Luc act: counter-screen for SMARCA2 activators: GAL4-VP16 luciferase reporter activation | activation, % at 9.1 µM | 3,500 tested, 41% active | HEK293 GAL4-VP16 pG5luc reporter, luciferase luminescence; scaled: DMSO wells 0%, SAHA wells 100% | shares compounds with SMARCA2 act;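 active = activation above the solvent-only control well mean plus 3 SD, averaged across control plates, cut at about 5.2% in these data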
* hit, by the source's call; · = no result shown. This is a sample that favours compounds with a hit; in the whole collection about 4.3% have one here.

SMILES	SR-BI HDL uptake	SMARCA2 act	CR mimetic SO	AHR activator	SR-BI DiI-HDL act	Lipid droplet	SMARCA2 act conf	VP16 Luc act
Cc1ccc(C(=O)/C=C/c2ccc3c(c2)OCO3)o1	9	11*	108	4	-9	13	9.4*	2
c1ccc2nc3c(nc2c1)c1ccccc1n3CCN1CCOCC1	-1	11*	89	8	1	-7	7.9*	4
COc1ccccc1/C=C/c1nc2ccc(OC(C)=O)cc2c(=O)o1	-14	3	81	0	14	-1	·	·
N=c1c(C(=O)NCC2CCCO2)cc2c(=O)n3ccccc3nc2n1C1CCCC1 (stereo unspecified)	-13	1	106	5	13	-5	·	·
COC(=O)Cc1nnn2c1[C@H](C)[C@@H](OC)c1ccc(C(F)(F)F)cc1-2	·	11*	·	·	·	·	0	3
O=C(c1ccc2c(c1)OCO2)N1CCC(Oc2cccnc2)CC1	·	-2	·	·	·	·	·	·
COC(=O)[C@]12C[C@H](CC(=O)N3CCN(C(=O)c4ccco4)CC3)C(=O)N(Cc3ccco3)C1=C[C@H](C(C)C)O[C@@H]2C1CC1	·	-1	·	·	·	·	·	·
CCCCCCCCN1C(=O)[C@@H](CC(=O)N2CCN(C(=O)OCC)CC2)C[C@@]2(C(=O)OC)C1=C[C@H](COCc1ccccc1)O[C@@H]2C	·	-4	·	·	·	·	·	·
O=C(N/N=C/c1c(O)n(Cc2ccccc2)c(=O)c2ccccc12)c1cccnc1	-11	-4	87	11	11	1	·	·
COCCN1CCCc2nc(-c3ccc(Br)cc3)ccc21	·	11*	·	·	·	·	7	7.8*
CCCCNC(=O)C[C@H]1C[C@@]2(C(=O)OC)C(=C[C@H](COCc3ccccc3)O[C@@H]2C)N(Cc2ccco2)C1=O	·	-3	·	·	·	·	·	·
O=C(CCC(=O)c1cccs1)NC(c1ccccc1)c1ccccc1	1	9.0*	85	0	-1	·	-1	0
CCCCOC(=O)Nc1nnc(C(C)C)s1	0	8.0*	109	47	0	-2	8.6*	10.0*
Cn1cccc1CC(=O)NNC(=S)Nc1ccc(Cl)cc1	14	-1	118	5	-14	-3	·	·
CN(C)c1ccc(C=C2C=Cc3ccccc32)cc1	38	9.3*	·	·	-38	·	3	11*
N#C/C(=N\Nc1ccc(Cl)cc1)C(=N)N1CCCCC1	18	2	97	13	-18	·	·	·
CN(CCO)c1cccc2c1S(=O)(=O)N(Cc1cn(Cc3cccc(F)c3)nn1)Cc1ccccc1O2	·	3	·	·	·	·	·	·
COc1ccc(CNS(=O)(=O)CC2NCc3cc(OC)ccc32)cc1 (stereo unspecified)	·	10.0*	·	·	·	·	2	0
Cn1c(-c2ccccc2)c(/C=N/NC(=O)c2cccnc2)c2ccccc21	41	12*	91	59*	-41	-2	6	2
Cc1ccc(SCCNC(=S)Nc2ccc(C)c(C)c2)cc1	18	-3	95	2	-18	·	·	·
CCN(/C=N/c1sc2c(c1C#N)CCCCC2)CC	40	8.0*	97	57*	-40	·	8.7*	7.7*
Cc1cccc(-c2cccc3c4c([nH]c23)[C@@H]2C[C@H](N(C)C(=O)NC3CCCCC3)[C@H]([C@H](C)O)CN2CC4)c1	·	-5	·	·	·	·	·	·
Cn1c(C2=C(O)CN(Cc3ccccc3)C2=N)nc2ccccc21	-11	8.6*	99	6	11	-6	0	3
Cc1cccn2c(=O)c3cc(C(=O)NCc4ccco4)c(=N)n(C4CCCCC4)c3nc12	·	·	122	17	·	0	·	·
O=C(N/N=C/c1cccc2ccccc12)c1cccnc1	·	9.1*	96	53*	·	·	1	3
SMILES	SR-BI HDL uptake	SMARCA2 act	CR mimetic SO	AHR activator	SR-BI DiI-HDL act	Lipid droplet	SMARCA2 act conf	VP16 Luc act
CCOc1ccc(CCNC(=O)C2CC(=O)N(CCc3ccccc3)C2)cc1OCC (stereo unspecified)	21	-1	75	2	-21	3	·	·
COc1ccc2nc3cc(Cl)ccc3c(Nc3cc(C(C)C)c(O)cc3C)c2c1	62	-4	111	-2	-62	-7	·	·
Nc1nc(CN2CCN(Cc3ccccc3)CC2)nc(Nc2ccc3c(c2)OCCO3)n1	-6	9.2*	116	7	6	20	26*	1
O=C(c1ccccc1)N1CCC2CCN(CCc3ccccc3)CC21 (stereo unspecified)	·	-4	·	·	·	·	·	·
Cc1ccc(SCCNC(=S)Nc2ccccc2)cc1	-11	8.8*	96	-4	11	-1	-5	0
CNc1ccccc(-c2ccc3ccccc3n2)c1=O	-20	15*	102	50*	20	13	6	5.2*
COc1ccc(CCN2CC(C(=O)NCCc3ccccc3)CC2=O)cc1OC (stereo unspecified)	·	8.7*	104	1	·	-3	3	3
CCOc1ccc(/C=N/NC(=O)C2CC2)cc1OC	-8	2	91	12	8	5	·	·
C#CCCCN([C@H](C(=O)OC)C(C)C)S(=O)(=O)c1ccc(F)cc1Br	·	-4	·	·	·	·	·	·
Cc1ccc2nc3c(cc(C(=O)NCC4CCCO4)c(=N)n3C3CCCC3)c(=O)n2c1 (stereo unspecified)	-5	8.8*	113	5	5	-2	-1	1
Cc1cc(C)cc(N(CC(=O)NC2CCC(C)CC2)S(=O)(=O)c2cccs2)c1 (stereo unspecified)	·	-3	·	·	·	·	·	·
Cc1ccc(-c2cn3cccc(C)c3n2)cc1	2	14*	·	·	-2	-2	4	12*
COC(=O)[C@]12C[C@H](CC(=O)NCCCN3CCCC3=O)C(=O)N(Cc3ccc(Cl)cc3Cl)C1=C[C@H](COCc1ccccc1)O[C@@H]2C	·	-4	·	·	·	·	·	·
O=C(Nc1cccc(Cl)c1)c1ccc2c(c1)OCCO2	-5	9.0*	88	2	5	7	6	8.7*
COCCCNC(=O)c1ccc2nc(Cc3ccc(OC)cc3)oc2c1	-13	11*	115	11	13	-1	5	9.3*
CC1(C)Oc2ccc(C(=O)NC3CCCC3)cc2NC1=O	·	-4	·	·	·	·	·	·
Cc1ccc(-c2cc(-c3nnc(SCC(=O)Nc4ccccc4-c4ccccc4)n3N)[nH]n2)cc1	·	-1	·	·	·	·	·	·
COc1ccc([C@H]2OC(=O)C[C@H]2C(=O)N2CCN(c3ccccc3Cl)CC2)cc1OC	·	2	·	·	·	·	·	·
